Measurements as given in PMC4180501 (Biochimica et biophysica acta, 2012).
Substitutions are numbered along the chain they refer to. pKd: −log10 of the molar value.

Columns and labels:
[1] = target: T1, GK-W167 (W99R/W257F) (Homo sapiens, UniProt P35557, W257F/W99R); assay: D-glucose binding by tryptophan fluorescence titration; conditions: W-167, no GKA
T1 sequence (P35557 1-465 W99R/W257F): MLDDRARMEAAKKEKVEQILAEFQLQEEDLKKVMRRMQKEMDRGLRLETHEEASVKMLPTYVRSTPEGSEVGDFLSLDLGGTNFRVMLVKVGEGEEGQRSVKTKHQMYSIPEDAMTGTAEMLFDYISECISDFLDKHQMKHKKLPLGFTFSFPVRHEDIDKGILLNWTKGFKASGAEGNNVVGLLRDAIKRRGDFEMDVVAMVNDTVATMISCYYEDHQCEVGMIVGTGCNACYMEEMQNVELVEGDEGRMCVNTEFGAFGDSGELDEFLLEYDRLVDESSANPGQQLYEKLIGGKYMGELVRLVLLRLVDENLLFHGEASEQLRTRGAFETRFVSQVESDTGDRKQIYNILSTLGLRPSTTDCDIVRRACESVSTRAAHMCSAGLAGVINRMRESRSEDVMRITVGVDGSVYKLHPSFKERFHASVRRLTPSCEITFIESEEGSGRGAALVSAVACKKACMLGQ

[2] = target: T2, GK- W257 (W99R/W167F) (Homo sapiens, UniProt P35557, W167F/W99R); assay: as above; conditions: W-257, no GKA
T2 sequence (P35557 1-465 W99R/W167F): T1 sequence (P35557 1-465 W99R/W257F) with W167F, F257W

[3] = target: T3, GK-WT (Homo sapiens, UniProt P35557); assay: NADP+-coupled spectrophotometric kinetic assay; type: biochemical; conditions: GK-WT, no GKA
T3 sequence (P35557 1-465): T1 sequence (P35557 1-465 W99R/W257F) with R99W, F257W

[4] = target: T4, GK-W99 (W167F/W257F) (Homo sapiens, UniProt P35557, W167F/W257F); assay: NADP+-coupled spectrophotometric kinetic assay; type: biochemical; conditions: W-99, no GKA
T4 sequence (P35557 1-465 W167F/W257F): T1 sequence (P35557 1-465 W99R/W257F) with R99W, W167F
In short: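 Recombinant human β-cell glucokinase single-Trp variant, expressed in E. coli as a GST fusion and sequence-verified. Catalytic parameters came from an NADP+-coupled spectrophotometric assay run with or without 30% glycerol. Hill coefficient and glucose S0.5 were obtained by fitting v/Vmax = [glucose]^H/(K′+[glucose]^H), with […].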

[5] = target: T4, GK-W99 (W167F/W257F); assay: DSC thermal denaturation; conditions: W-99 in buffer, 300 mM D-glucose
In short: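 Samples were degassed and scanned by DSC at 0.25 degree/min against a reference holding everything except protein. Tm and calorimetric ΔH were taken by integrating the Cp-vs-temperature thermogram; Cpm is the apparent heat capacity at the maximum.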

[6] = target: T3, GK-WT; assay: Urea unfolding/refolding of GK by tryptophan fluorescence; conditions: 20°C, pH 7.3
In short: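 GK-WT unfolding was followed by urea titration in 20 mM PO4, 50 mM KCl, 1 mM EDTA, 1 mM DTT, pH 7.3, 20 °C, ± 20% glycerol, ± 300 mM glucose. I320/I360 was read at 295 nm excitation, and ΔGu(H2O) came from a two-state fit. Reversibility was tested after 30 min in 4 or 8 M urea, then dialysis, by restoration of the spectrum and glucose response.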

For `OC[C@H]1OC(O)[C@H](O)[C@@H](O)[C@@H]1O` (stereo partly drawn) [D-glucose], the pKd ([1]; 20% glycerol) was 4.05, the pKd ([1]; no glycerol) was 3.42 and the pKd ([2]; 20% glycerol) was 2.68. For the same compound, the pKd ([2]; no glycerol) was 1.95, the “Glucose S0.5” value ([3]; 30% glycerol) was 3.15 mM and the “nH (Hill coefficient towards glucose)” value ([3]; 30% glycerol) was 1.78. For the same compound, the “Glucose S0.5” value ([3]; no glycerol) was 6.26 mM, the “nH (Hill coefficient towards glucose)” value ([3]; no glycerol) was 1.69 and the “Glucose S0.5” value ([4]; 30% glycerol) was 6.53 mM. For the same compound, the kcat ([4]; 30% glycerol) was 6.10 s⁻¹, the kcat/S0.5 ([4]; 30% glycerol) was 0.93 s⁻¹ mM⁻¹ and the “nH (Hill coefficient towards glucose)” value ([4]; 30% glycerol) was 1.52. The “Glucose S0.5” value ([4]; no glycerol) was 21.0 mM, the kcat ([4]; no glycerol) was 8.47 s⁻¹ and the kcat/S0.5 ([4]; no glycerol) was 0.40 s⁻¹ mM⁻¹. The “nH (Hill coefficient towards glucose)” value ([4]; no glycerol) was 1.24, the “Cp^m” value [5] was 100.8 kJ/mol/°C and the ΔH thermal denaturation [5] was 426.8 kJ/mol. The Tm ([5]; DSC) was 49.6 °C, the “ΔGu(H2O) of urea denaturation” value ([6]; GK-WT in 20% glycerol with 300 mM D-glucose) was 2.87 kcal/mol and the “ΔGu(H2O) of urea denaturation” value ([6]; GK-WT in buffer with 300mM D-glucose) was 2.48 kcal/mol.
